We go through 24 compounds from ChEMBL document CHEMBL1132197, “Stereospecific synthesis, structure-activity relationship, and oral bioavailability of tetrahydropyrimidin-2-one HIV protease inhibitors” (J Med Chem, 1999).

A short description of data set [1]: The maximum plasma concentration (Cmax) is the observed peak plasma concentration after an oral dose on rat. Also on record: route oral. It counts as ADME, organism-based. In outline: (§1)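 Rats dosed orally in groups at 10 mg/kg, in a formulation of propylene glycol, poly(ethylene glycol) 400 and water. Cmax is the observed peak plasma concentration after the oral dose.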

The subject of data set [2] is MT2. Put plainly: Antiviral activity by measuring its effect on the accumulation of viral RNA transcripts on infection of MT-2 cells with HIV-1 RF. It counts as functional. The note with it: Homo sapiens. The procedure, abridged: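 Viral RNA transcript accumulation read 3 days after HIV-1 RF infection of MT-2 cells. IC90 is the concentration cutting viral RNA by 90% versus an untreated infected culture. TC50 came from MTT dye reduction in uninfected MT-2 cultures grown 3 days with compound.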

The nature of data set [3]: The maximum plasma concentration (Cmax) is the observed peak plasma concentration after an oral dose on rat. It counts as ADME, organism-based. Also on record: route oral. The procedure, abridged:
as §1

The target in data set [4] is Human immunodeficiency virus type 1 protease (Human immunodeficiency virus 1, UniProt Q72874). Description: Inhibition constant of HIV protease inhibitors. The procedure, abridged:
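HIV protease (HIVPR) inhibition constant was determined by monitoring cleavage of a fluorescent peptide substrate, with products separated and quantified by HPLC.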

Data set [5] in a line: The maximum plasma concentration (Cmax) is the observed peak plasma concentration after an oral dose on dog. It counts as ADME, organism-based, Canis lupus familiaris. Also noted: route oral.

On to `O=C1N(Cc2cccc(CO)c2)[C@H](Cc2ccccc2)[C@H](O)[C@@H](O)[C@@H](Cc2ccccc2)N1Cc1cccc(CO)c1`, for which, in data set [1], the Cmax – broadly, the peak of the concentration-time curve – was determined as 0.83 µM. For the same compound, in data set [2], the 90% effect level (IC90) was put at 38 nM.
`Nc1cccc(CN2C(=O)N(Cc3cccc(N)c3)[C@H](Cc3ccccc3)[C@H](O)[C@H]2CCc2ccccc2)c1`: the IC90 (usually the point of the concentration-response curve where the effect stands at 90%) in data set [2] stood at 365 nM. The peak level in data set [3] (Cmax) was 1 µM.
For `O=C1N(Cc2cccc(O)c2)[C@H](CCc2ccccc2)[C@@H](O)[C@@H](Cc2ccccc2)N1Cc1cccc(O)c1`, the highest level in data set [1] (Cmax) was 0.12 µM. The IC90 in data set [2] is 115 nM.
`O=C1N(Cc2cccc(O)c2)[C@H](Cc2ccccc2)[C@H](O)[C@@H](O)[C@@H](Cc2ccccc2)N1Cc1cccc(O)c1` had a Cmax in data set [1] of 0.81 µM. Besides, the IC90 in data set [2] is 54 nM.
Compound `O=C1N(Cc2cccc(CO)c2)[C@H](CCc2ccccc2)[C@@H](O)[C@@H](Cc2ccccc2)N1Cc1cccc(CO)c1` had an IC90 in data set [2] of 109 nM. This compound had a Cmax in data set [3] of 0.24 µM.
In the case of `O=C1N(Cc2cccc(O)c2)[C@H]([C@@H](F)Cc2ccccc2)[C@@H](O)[C@@H](Cc2ccccc2)N1Cc1cccc(O)c1`, the Ki (as a rule, a dissociation constant, usually derived from enzyme kinetics or from competition with a known ligand) in data set [4] turned out to be 12 nM. This compound registered a Cmax in data set [1] of 0.25 µM. Moreover, in data set [2], the IC90 stood at 2100 nM.
`O=C1N(Cc2ccc3[nH]ncc3c2)[C@H](CCc2ccccc2)[C@@H](O)[C@@H](Cc2ccccc2)N1Cc1ccc2[nH]ncc2c1` displayed a Ki in data set [4] of 0.02 nM. Moreover, the Cmax in data set [5] amounted to 0.25 µM.
`CC(=O)c1cccc(CN2C(=O)N(Cc3cccc(C(C)=O)c3)[C@H](Cc3ccccc3)[C@H](O)[C@H]2CCc2ccccc2)c1` displayed a Ki in data set [4] of 0.91 nM. The IC90 in data set [2] came to 49 nM. In data set [3], this compound yielded a Cmax of 0.18 µM.
Regarding `Nc1[nH]nc2ccc(CN3C(=O)N[C@H](CCc4ccccc4)[C@@H](O)[C@H]3Cc3ccccc3)cc12`, in data set [4], the Ki stood at 0.38 nM. Further, the IC90 in data set [2] turned out to be 549 nM.
For `O=C1N(Cc2ccc3c[nH]nc3c2)[C@H](CCc2ccccc2)[C@@H](O)[C@@H](Cc2ccccc2)N1Cc1ccc2c[nH]nc2c1`, the Ki in data set [4] stood at 0.06 nM. In data set [2], this compound came in with an IC90 of 32 nM.
In turn, `O=C1N(Cc2cccc(-c3cc[nH]n3)c2)[C@H](CCc2ccccc2)[C@@H](O)[C@@H](Cc2ccccc2)N1Cc1cccc(-c2cc[nH]n2)c1` had a Ki in data set [4] of 0.1 nM. Further, the IC90 in data set [2] came to 22 nM. Moreover, the Cmax in data set [3] came out at 0.16 µM.
Compound `CC(=O)c1cccc(CN2C(=O)N(Cc3cccc(C(C)=O)c3)[C@H](Cc3ccccc3)[C@H](O)[C@@H](O)[C@H]2Cc2ccccc2)c1` had a Cmax in data set [1] of 0.5 µM.
On to `Nc1[nH]nc2ccc(CN3C(=O)N(Cc4ccccc4)[C@H](Cc4ccccc4)[C@H](O)[C@H]3CCc3ccccc3)cc12`, for which the Ki in data set [4] worked out at 0.65 nM. Besides, the IC90 in data set [2] came to 71 nM.
In data set [1], `Nc1cccc(CN2C(=O)N(Cc3cccc(N)c3)[C@H](Cc3ccccc3)[C@H](O)[C@@H](O)[C@H]2Cc2ccccc2)c1` [MOZENAVIR] showed a Cmax of 2.25 µM.
On to `N/C(=N\O)c1cccc(CN2C(=O)N(Cc3cccc(N)c3)[C@H](Cc3ccccc3)[C@H](O)[C@H]2CCc2ccccc2)c1`, for which the Ki in data set [4] worked out at 0.02 nM. Also, in data set [2], the IC90 was found to be 17 nM.
On to `O=C1N(Cc2cccc(-c3cc[nH]n3)c2)[C@H](Cc2ccccc2)[C@H](O)[C@@H](O)[C@@H](Cc2ccccc2)N1Cc1cccc(-c2cc[nH]n2)c1`, for which the Cmax in data set [1] is 0.07 µM.
With `Nc1cccc(CN2C(=O)N(Cc3ccc4[nH]nc(N)c4c3)[C@H](CCc3ccccc3)[C@@H](O)[C@H]2Cc2ccccc2)c1`, affinity in data set [4] was put at a Ki of 0.1 nM. Moreover, the IC90 in data set [2] was 53 nM.
The like results for `N=C(NO)c1cccc(CN2C(=O)N(Cc3cccc(C(=N)NO)c3)[C@H](Cc3ccc(F)cc3)[C@H](O)[C@H]2CCc2ccc(F)cc2)c1` were, in that order, 0.02 nM and 49 nM.
The like results for `Cc1ccc(NC(=O)c2cccc(CN3C(=O)N(Cc4cccc(C(=O)Nc5ccc(C)cn5)c4)[C@H](Cc4ccccc4)[C@H](O)[C@H]3CCc3ccccc3)c2)nc1` were, in that order, 0.08 nM and 26 nM.
Consider `Nc1noc2ccc(CN3C(=O)N(Cc4ccc5onc(N)c5c4)[C@H](Cc4ccccc4)[C@H](O)[C@H]3CCc3ccccc3)cc12`, for which, in data set [4], the Ki was found to be 0.41 nM. This compound registered an IC90 in data set [2] of 132 nM.
Consider `N=C(NO)c1cccc(CN2C(=O)N(Cc3cccc(C(=N)NO)c3)[C@H](Cc3ccc(F)c(F)c3)[C@H](O)[C@H]2CCc2ccc(F)c(F)c2)c1`, for which the Ki in data set [4] came out at 0.01 nM. The same compound came in with an IC90 in data set [2] of 117 nM.
In the same order, the values of `NC(=O)c1cccc(CN2C(=O)N(Cc3cccc(C(N)=O)c3)[C@H](Cc3ccc(F)c(F)c3)[C@H](O)[C@H]2CCc2ccc(F)c(F)c2)c1` are 0.15 nM and 90 nM.
The like results for `N=C(NO)c1cc(CN2C(=O)N(Cc3ccc(F)c(C(=N)NO)c3)[C@H](Cc3ccccc3)[C@H](O)[C@H]2CCc2ccccc2)ccc1F` were, in that order, 0.06 nM and 51 nM.
`O=C1N[C@H](CCc2ccccc2)[C@@H](O)[C@@H](Cc2ccccc2)N1Cc1cccc(O)c1` returned a Ki in data set [4] of 2.6 nM. Moreover, the 90% effect level in data set [2] (IC90) was put at 4800 nM.
